Compound in series [1]: O=C(O)c1cn([C@@H]2O[C@H](CO)[C@@H](O)[C@H]2O)c2ccc(Cl)cc2c1=O
In words: (§1) Competitive inhibition of Trypanosoma cruzi glycosomal GAPDH assessed as increase in NAD+ Km by ITC method. In a few lines: (§2)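 Enzyme assays were run by isothermal titration calorimetry (ITC), probing the GAPDH NAD+ cosubstrate site and the active site. Affinity is reported as apparent Ki. Mode of inhibition was judged from how NAD+ and G3P KM and Vmax respond. Kinetic models were compared by second-order Akaike's information criterion.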

Compound in series [2]: COc1ccc2c(c1)c(=O)c(C(=O)O)cn2[C@@H]1O[C@H](CO)[C@@H](O)[C@H]1O
The description is as §1. The method, boiled down: as §2

Compound in series [3]: Cc1ccc2c(c1)c(=O)c(C(=O)O)cn2[C@@H]1O[C@H](CO)[C@@H](O)[C@H]1O
The series is described as §1. The method, boiled down: as §2

Compound in series [4]: Cc1ccc2c(=O)c(C(=O)O)cn([C@@H]3O[C@H](CO)[C@@H](O)[C@H]3O)c2c1
The series is described as §1. In a few lines: as §2

Compound in series [5]: O=C(O)c1cn([C@@H]2O[C@H](CO)[C@@H](O)[C@H]2O)c2ccc(Br)cc2c1=O
The series is described as §1. In a few lines: as §2

Compound in series [6]: COc1ccc2c(=O)c(C(=O)O)cn([C@@H]3O[C@H](CO)[C@@H](O)[C@H]3O)c2c1
The series is described as §1. In a few lines: as §2

Compound in series [7]: O=C(O)c1cn([C@@H]2O[C@H](CO)[C@@H](O)[C@H]2O)c2cc(Br)ccc2c1=O
Described as §1. The method, boiled down:
as §2

Usually Km stands for the concentration of substrate that gives half-maximal velocity.

B1: Glyceraldehyde-3-phosphate dehydrogenase, glycosomal (Trypanosoma cruzi), P22513 (protein)
chain: MPIKVGINGFGRIGRMVFQALCEDGLLGTEIDVVAVVDMNTDAEYFAYQMRYDTVHGKFKYEVTTTKSSPSVAKDDTLVVNGHRILCVKAQRNPADLPWGKLGVEYVIESTGLFTAKAAAEGHLRGGARKVVISAPASGGAKTLVMGVNHHEYNPSEHHVVSNASCTTNCLAPIVHVLVKEGFGVQTGLMTTIHSYTATQKTVDGVSVKDWRGGRAAAVNIIPSTTGAAKAVGMVIPSTQGKLTGMSFRVPTPDVSVVDLTFTAARDTSIQEIDAALKRASKTYMKGILGYTDEELVSADFINDNRSSIYDSKATLQNNLPKERRFFKIVSWYDNEWGYSHRVVDLVRHMASKDRSARL
With B1, the Km in series [1] is 63.4 µM; in series [2] it was 47 µM; in series [3] it was 48.5 µM; in series [4], 46.9 µM; in series [5], 62.6 µM; in series [6], 67.7 µM. Also, the Km in series [7] was 50 µM.

The values are drawn from ChEMBL document CHEMBL2407047, “Molecular design, synthesis and biological evaluation of 1,4-dihydro-4-oxoquinoline ribonucleosides as TcGAPDH inhibitors with trypanocidal activity” (Bioorg Med Chem Lett, 2013).
